These results are taken from ChEMBL document CHEMBL1155802, “Synthesis, DNA binding, and cytotoxic evaluation of new analogs of diallyldisulfide, an active principle of garlic” (Bioorg Med Chem, 2008).

One assay deals with Hepatocyte. In words: Cytotoxicity against rat primary hepatocytes after 24 hrs by MTT assay. It counts as cell-based. In outline: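 Hepatocytes were isolated from rat liver and cultured in DMEM with 10% FBS at 37 °C under 5% CO2/[…]. Cells were seeded at 1×10^5 cells/ml and exposed to analog at 1–1000 µM for 24 h. MTT was then added for 4 h, formazan was dissolved in DMSO, and A540 was read. Each dose was run in triplicate, and IC50 was derived from mean OD versus concentration curves.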

The test system of assay [1] is Rattus norvegicus. In words: Decrease in hepatic cholesterol level in hypercholesterolemic Wistar rat at 20 mg/kg, po for 1 week with diet. It counts as functional. In outline:
(§1)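 Adult male Wistar rats (100–120 g) were used, six per group. They received 5% cholesterol diet for 1 week, then cholesterol-rich diet plus compound at 20 mg/Kgwt, as a suspension in water, po, during week 2. Controls were saline-fed and cholesterol-only groups. Hepatic and serum cholesterol and triglycerides were measured by enzymatic assays. Values are mean ± SE from duplicate assays, compared with the hypercholesterolemic group.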

The test system of assay [2] is Rattus norvegicus. In words: Decrease in serum cholesterol level in hypercholesterolemic Wistar rat at 20 mg/kg, po for 1 week with diet. It counts as functional. In a few lines: as §1
Assay [3] has as its system Rattus norvegicus. In words: Decrease in hepatic triglyceride level in hypercholesterolemic Wistar rat at 20 mg/kg, po for 1 week with diet. It counts as functional. In outline: as §1
For assay [4], the system named is Rattus norvegicus. In words: Decrease in serum triglyceride level in hypercholesterolemic Wistar rat at 20 mg/kg, po for 1 week with diet. The format is functional. In outline: as §1
The test system of assay [5] is DNA. In words: Binding affinity to calf thymus DNA assessed as melting temperature at pH 7.4 by thermal denaturation assay. The format is nucleic-acid assay. As to conditions: Bos taurus.
Assay [6] relates to DNA. In words: Binding affinity to calf thymus DNA assessed as change in melting temperature by thermal denaturation assay. It counts as nucleic-acid assay. As to conditions: Bos taurus.
Assay [7] is described as follows: Binding affinity to AT(d(AT)10) oligonucleotide assessed as melting temperature at pH 7.4 by thermal denaturation assay.
A short description of assay [8]: Binding affinity to AT(d(AT)10) oligonucleotide assessed as change in melting temperature by thermal denaturation assay.
Assay [9] in a line: Binding affinity to GC(d(GC)7) oligonucleotide assessed as melting temperature at pH 7.4 by thermal denaturation assay.
Assay [10] in a line: Binding affinity to GC(d(GC)7) oligonucleotide assessed as change in melting temperature by thermal denaturation assay.
The nature of assay [11]: Binding affinity to GC(d(GC)7) oligonucleotide assessed as binding constant at DNA melting temperature at 12.5 uM. In a few lines: (§2)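 Binding constants came from absorbance at 260 nm versus temperature, 25 to 100 °C at 1 °C/min. Conditions were 20 mM sodium phosphate pH 7.4, 100 mM NaCl, 2.5 μM DNA (bp) and a saturating 12.5 μM analog.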
The test system of assay [12] is DNA. In words: Binding affinity to calf thymus DNA assessed as binding constant at DNA melting temperature at 12.5 uM. As to conditions: Bos taurus. It counts as nucleic-acid assay. In outline: as §2

In turn, `FC(F)(F)c1ccc(/C=C/CSSC/C=C/c2ccc(C(F)(F)F)cc2)cc1` yielded a concentration for half-maximal inhibition (IC50) in the assay with Hepatocyte of 140 µM. Moreover, the Activity with Rattus norvegicus [1] turned out to be 2.12 mg/dL; in the assay with Rattus norvegicus [2] it was 42.69 mg/dL; with Rattus norvegicus [3], 20.57 mg/dL; in the assay with Rattus norvegicus [4], 35.09 mg/dL. In addition, the figures for the Tm (in the assay with DNA [5]; in assay [7]; in [9]) were 78 °C, 52 °C and 91 °C, respectively. Moreover, the values for the ΔTm (in the assay on DNA [6]; in [8]; in [10]) were 5 °C, 0 °C and 4 °C, respectively.

`Brc1ccccc1/C=C/CSSC/C=C/c1ccccc1Br`: the IC50 with Hepatocyte turned out to be 365 µM. The Activity is 2.07 mg/dL in the assay on Rattus norvegicus [1], 41.07 mg/dL with Rattus norvegicus [2], 21.41 mg/dL with Rattus norvegicus [3] and 35.54 mg/dL with Rattus norvegicus [4]. Moreover, the results for the Tm (in the assay with DNA [5]; in [7]; in [9]) were 80 °C, 52 °C and 92 °C, respectively. For the same compound, the shift in melting temperature (ΔTm) worked out at 7 °C in the assay on DNA [6], 0 °C in assay [8] and 5 °C in assay [10].

`Brc1ccc(/C=C/CSSC/C=C/c2ccc(Br)cc2Br)c(Br)c1`: the IC50 in the assay on Hepatocyte was 275 µM. In addition, the Activity in the assay with Rattus norvegicus [1] amounted to 2.12 mg/dL; in the assay with Rattus norvegicus [2], 41.61 mg/dL; in the assay on Rattus norvegicus [3], 21.79 mg/dL; in the assay with Rattus norvegicus [4], 34.65 mg/dL. For the same compound, the midpoint of thermal melting (Tm) with DNA [5] was found to be 81 °C; in [7] it was 50 °C; in assay [9] it was 93 °C. The results for the ΔTm (with DNA [6]; in assay [8]; in assay [10]) were 8 °C, -2 °C and 6 °C, respectively.

Consider `Clc1ccccc1/C=C/CSSC/C=C/c1ccccc1Cl`, for which the results for the K (in assay [11]; with DNA [12]) were 6.9 ×10⁶ /M and 4.03 ×10⁵ /M, respectively. The compound further gave an IC50 in the assay on Hepatocyte of 425 µM. For the same compound, the Activity in the assay with Rattus norvegicus [1] stood at 1.87 mg/dL; in the assay with Rattus norvegicus [2], 37.29 mg/dL; in the assay on Rattus norvegicus [3] it was 19.28 mg/dL; in the assay with Rattus norvegicus [4], 32.87 mg/dL. Besides, the figures for the Tm (in the assay on DNA [5]; in assay [7]; in assay [9]) were 81 °C, 49 °C and 93 °C, respectively. In addition, the ΔTm in the assay with DNA [6] was 8 °C; in assay [8] it was -3 °C; in assay [10], 6 °C.

The compound `O=[N+]([O-])c1ccc(/C=C/CSSC/C=C/c2ccc([N+](=O)[O-])cc2)cc1` showed an IC50 in the assay with Hepatocyte of 335 µM. The Activity is 1.97 mg/dL with Rattus norvegicus [1], 38.37 mg/dL in the assay on Rattus norvegicus [2], 19.8 mg/dL with Rattus norvegicus [3] and 33.32 mg/dL in the assay with Rattus norvegicus [4]. Moreover, the figures for the Tm (in the assay with DNA [5]; in [7]; in [9]) were 80 °C, 52 °C and 94 °C, respectively. Moreover, the ΔTm with DNA [6] was 7 °C; in [8] it was 0 °C; in assay [10] it was 7 °C.

Consider `C=CCS[S+]([O-])CC=C` (configuration not stated) [ALLICIN], for which the Activity with Rattus norvegicus [1] came to 2.15 mg/dL; in the assay on Rattus norvegicus [2] it was 42.69 mg/dL; in the assay on Rattus norvegicus [3] it was 20.34 mg/dL; in the assay with Rattus norvegicus [4] it was 36.86 mg/dL.

Turning to `CC[C@H](C)C(=O)O[C@H]1C[C@@H](C)C=C2C=C[C@H](C)[C@H](CC[C@@H]3C[C@@H](O)CC(=O)O3)[C@H]21` [LOVASTATIN], the Activity in the assay on Rattus norvegicus [1] came out at 1.6 mg/dL; with Rattus norvegicus [2], 36.21 mg/dL; in the assay with Rattus norvegicus [3] it was 17.35 mg/dL; in the assay on Rattus norvegicus [4] it was 31.98 mg/dL.

With `Fc1ccc(/C=C/CSSC/C=C/c2ccc(F)cc2)cc1`, in the assay on Hepatocyte, inhibition was half-maximal at 155 µM (IC50). The Activity is 2.07 mg/dL in the assay on Rattus norvegicus [1], 42.15 mg/dL with Rattus norvegicus [2], 21.03 mg/dL with Rattus norvegicus [3] and 35.54 mg/dL in the assay on Rattus norvegicus [4]. Moreover, the Tm in the assay on DNA [5] was found to be 79 °C; in assay [7], 51 °C; in assay [9] it was 92 °C. Moreover, the figures for the ΔTm (with DNA [6]; in [8]; in assay [10]) were 6 °C, -1 °C and 5 °C, respectively.

As for `Clc1ccc(/C=C/CSSC/C=C/c2ccc(Cl)cc2Cl)c(Cl)c1`, in the assay with Hepatocyte, it took 350 µM to reach half-maximal inhibition (IC50). The Activity was 2.04 mg/dL in the assay with Rattus norvegicus [1], 42.15 mg/dL with Rattus norvegicus [2], 20.61 mg/dL in the assay on Rattus norvegicus [3] and 34.65 mg/dL in the assay on Rattus norvegicus [4]. In addition, the midpoint of thermal melting (Tm) came to 81 °C with DNA [5], 51 °C in [7] and 93 °C in assay [9]. Besides, the values for the ΔTm (with DNA [6]; in assay [8]; in assay [10]) were 8 °C, -1 °C and 6 °C, respectively.
